{"data": "Results collected from several papers", "observed": "cell growth or viability", "note": "pEC50: −log10 of the molar value."}
{"Compound": "CCOc1cccc(C(=O)CC(SCc2cccc(Br)c2)C(=O)O)c1 (stereo not shown)", "cell line": "U2OS", "assay": "MTT", "conditions": "48 h", "measurement": "pEC50", "value": 4.01}
{"Compound": "[NH2][Pt]([NH2])([Cl])[Cl]", "cell line": "HeLa", "assay": "SRB", "measurement": "GI50", "value": "1.9 µM"}
{"Compound": "Cc1nc(Nc2ncc(C(=O)Nc3c(C)cccc3Cl)s2)cc(N2CC[C@H](O)C2)n1", "cell line": "SU-DHL-6", "assay": "ATP luminescence", "conditions": "10 µM, 72 h", "measurement": "inhibition", "value": "97%"}
{"Compound": "CCC(=CCc1c(O)cc2c(c1O)C(=O)C[C@@H](c1ccccc1O)O2)CC", "cell line": "HeLa", "assay": "MTT", "conditions": "15 µM, 48 h", "measurement": "inhibition", "value": "0.607%"}
{"Compound": "CCOc1ccc(-c2cc(C(=O)O)c(-c3ccc(Cl)cc3)o2)cc1", "cell line": "SK-MEL-2", "assay": "MTT", "conditions": "48 h", "measurement": "pEC50", "value": 4.14}
{"Compound": "N#CSCCCCOc1ccc2c(-c3ccccc3)cc(=O)oc2c1", "cell line": "HeLa", "assay": "SRB", "measurement": "GI50", "value": "25 µM"}
{"Compound": "CCOc1ccc(C(=O)CC(SCc2ccc(Cl)cc2)C(=O)O)cc1 (stereo not shown)", "cell line": "U2OS", "assay": "MTT", "conditions": "48 h", "measurement": "pEC50", "value": 3.89}
{"Compound": "CCC(=CCc1c(O)cc2c(c1O)C(=O)CC(c1ccc(O)cc1)O2)CC (stereo in doubt)", "cell line": "HeLa", "assay": "MTT", "conditions": "0.781 µM, 48 h", "measurement": "inhibition", "value": "0.607%"}
{"Compound": "Cc1nc(NC(=O)N2CCC[C@H]2C(N)=O)sc1-c1ccnc(C(C)(C)C(F)(F)F)c1", "cell line": "Detroit 562", "assay": "ATP luminescence", "conditions": "5 days", "measurement": "pEC50", "value": 4.53}
{"Compound": "O=c1[nH]cc(F)c(=O)[nH]1", "cell line": "HeLa", "assay": "SRB", "measurement": "GI50", "value": "4.4 µM"}
